What is called IC50 is the point on the concentration scale where inhibition reaches its midpoint. In general, Ki refers to a dissociation constant, usually derived from enzyme kinetics or from competition with a known ligand.

The source made the active and inactive calls. The calls are words filed in the database; no cut-off is given here.

Tested on in the first assay: not listed separately
Briefly: Inhibition of [3H]glutamate uptake at VGLUT in rat brain synaptic vesicles. It counts as tissue-based. Summed up: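 Rat brain synaptic vesicles (approx. 0.1 mg protein) were incubated with ³H-L-glutamate (0.25 mM) and inhibitor over 0.01-5 mM, and the assay was started by adding substrate. IC50 values were taken from non-linear regression of sigmoidal dose-response curves and converted to Ki with the Cheng-Prusoff relationship, as mean ± s.e.m. (n = 3).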
With `CC[C@H](C)[C@H](NC(=O)[C@H](N)CCC(N)=O)C(=O)N[C@H](CCC(=O)O)C(=O)N[C@@H](Cc1c[nH]c2ccccc12)C(=O)O`, the IC50 is 864 µM and the Ki is 828 µM.

The next assay relates to VGLUT (Rattus norvegicus). The experiment in a line: Inhibition of [3H]glutamate uptake at VGLUT in rat brain synaptic vesicles relative to control; values are per cent of control. Details: concentration or dose not given beside the values.
Regarding `CCC(C)C(NC(=O)C(N)CCC(N)=O)C(=O)NC(CCC(=O)O)C(=O)NC(Cc1c[nH]c2ccccc12)C(=O)O` (racemic), the level, % of control was determined as 38%.

Take `CC[C@H](C)[C@H](NC(=O)[C@@H](N)CCC(N)=O)C(=O)N[C@H](CCC(=O)O)C(=O)N[C@@H](Cc1c[nH]c2ccccc12)C(=O)O`: the level, % of control turned out to be 82%.

`CC[C@H](C)[C@@H](NC(=O)[C@@H](N)CCC(N)=O)C(=O)N[C@@H](CCC(=O)O)C(=O)N[C@@H](Cc1c[nH]c2ccccc12)C(=O)O` had a level, % of control of 69%.

Turning to `NC(=O)C[C@H](NC(=O)[C@H](N)Cc1c[nH]c2ccccc12)C(=O)N[C@H](CCC(=O)O)C(=O)N[C@H](Cc1ccccc1)C(=O)O`, the level, % of control is 41%.

With `CC[C@H](C)[C@@H](NC(=O)[C@H](N)CCC(N)=O)C(=O)N[C@@H](CCC(=O)O)C(=O)N[C@H](Cc1c[nH]c2ccccc12)C(=O)O`, the level, % of control was 35%.

In turn, `CC[C@H](C)[C@@H](NC(=O)[C@@H](N)CCC(N)=O)C(=O)N[C@@H](CCC(=O)O)C(=O)N[C@H](Cc1c[nH]c2ccccc12)C(=O)O` had a level, % of control of 28%.

`NC(=O)CC(NC(=O)C(N)Cc1c[nH]c2ccccc12)C(=O)NC(CCC(=O)O)C(=O)NC(Cc1ccccc1)C(=O)O` (racemic) registered a level, % of control of 13%.

Compound `NC(=O)CCC(N)C(=O)NC(Cc1c[nH]c2ccccc12)C(=O)NC(CCC(=O)O)C(=O)NC(Cc1c[nH]c2ccccc12)C(=O)O` (racemic) showed a level, % of control of 66%.

`CC[C@H](C)[C@@H](NC(=O)[C@H](N)CCC(N)=O)C(=O)N[C@H](CCC(=O)O)C(=O)N[C@H](Cc1c[nH]c2ccccc12)C(=O)O` returned a level, % of control of 63%.

As for `CC[C@H](C)[C@@H](NC(=O)[C@@H](N)CCC(N)=O)C(=O)N[C@H](CCC(=O)O)C(=O)N[C@H](Cc1c[nH]c2ccccc12)C(=O)O`, the level, % of control worked out at 60%.

For another assay, the species on record is Rattus norvegicus. Briefly: Inhibition of v-ATPase activity in rat brain synaptic vesicles. It counts as tissue-based.
As to `CCC(C)C(NC(=O)C(N)CCC(N)=O)C(=O)NC(CCC(=O)O)C(=O)NC(Cc1c[nH]c2ccccc12)C(=O)O` (racemic), the result was inactive.

Consider `NC(=O)CC(NC(=O)C(N)Cc1c[nH]c2ccccc12)C(=O)NC(CCC(=O)O)C(=O)NC(Cc1ccccc1)C(=O)O` (racemic), for which the outcome was inactive.

(Values after ChEMBL document CHEMBL1149688, “Tetrapeptide inhibitors of the glutamate vesicular transporter (VGLUT)” (Bioorg Med Chem Lett, 2007).)
